Published values from different studies.
Protocols differ between the studies behind these lines.

Cl.Cn1c(=O)n(CCCCN2CCC3(CC2)OCc2ccccc23)c2ccccc21 — half-life (male Sprague-Dawley rat, plasma; intravenous, 10 mg/kg): 216 min
CN1CCC[C@H]1c1cccnc1 — half-life (rat, plasma; intravenous, 0.1 mg/kg): 68 min
Cc1ccc2cc(N3CCC4(O)C(=O)c5cc(C)c(C)cc5N=C34)ccc2n1 (stereo not shown) — half-life (rat, plasma; intravenous, 2 mg/kg): 186 min
O=c1c2cc(Cl)c(CO)cc2[nH]c(=S)n1Cc1cncnc1 — half-life (metabolic stability; mouse, liver microsomes; 1 µM, pH 7.4): 57.9 min
C#Cc1nc(C(=O)N2CCC(NC(=O)c3cnc(-c4ccccc4)s3)(c3nc4ccccc4n3C)CC2)cs1 — half-life (metabolic stability; mouse, liver microsomes): ~20 min
Cc1[nH]c(C)c(S(=O)(=O)Nc2ccc(S(=O)(=O)F)c(Cl)c2)c1C(=O)N1CCC(F)(F)C1 — half-life (metabolic stability; mouse, liver microsomes): 32 min
CC[C@H](C)CCCCC(=O)N[C@@H](CCN)C(=O)N[C@H](C(=O)N[C@@H](CCN)C(=O)N[C@H]1CCNC(=O)[C@H]([C@@H](C)O)NC(=O)[C@H](CCN)NC(=O)[C@H](CCN)NC(=O)[C@H](CC(C)C)NC(=O)[C@@H](CC(C)C)NC(=O)[C@H](CCN)NC1=O)[C@@H](C)O — C0 (male Sprague-Dawley rat, plasma; intravenous, 5 mg/kg): 15400 ng/mL
Cc1[nH]c(C)c(S(=O)(=O)Nc2ccc(S(F)(F)(F)(F)F)cc2)c1C(=O)N1CCC(F)(F)C1 — half-life (metabolic stability; mouse, liver microsomes): 20 min
CC(C)CC(=O)OC[C@H]1O[C@@](C#N)(c2ccc3c(N)ncnn23)[C@H](O)[C@@H]1O — half-life (metabolic stability; mouse, hepatocytes; 5 µM): < 4.36 min
CC(=O)c1c(C)c2cnc(Nc3ccc(C4CCN(CCS(C)(=O)=O)CC4)cn3)nc2n(C2CCCC2)c1=O — half-life (metabolic stability; mouse, liver microsomes): 72.2 min
